In ChEMBL document CHEMBL4145521, “Regioselective synthesis of 3,4-diaryl-5-unsubstituted isoxazoles, analogues of natural cytostatic combretastatin A4” (Eur J Med Chem, 2018):

Experiments:
Format in all cases: functional
NCI/ADR-RES [1] = test: Cytotoxicity against human NCI/ADR-RES cells assessed as cell growth at 0.1 uM incubated for 48 hrs by sulforhodamine B assay relative to control; conditions: read-out: Activity
HCT-15 = test: Cytotoxicity against human HCT15 cells assessed as cell growth at 1 uM incubated for 48 hrs by sulforhodamine B assay relative to control; conditions: HCT-15, 48 h, read-out: Activity
SK-MEL-28 = test: Cytotoxicity against human SK-MEL-28 cells assessed as cell growth at 10 uM incubated for 48 hrs by sulforhodamine B assay relative to control; conditions: SK-MEL-28, 48 h, read-out: Activity
ACHN [2] = test: Cytotoxicity against human ACHN cells assessed as cell growth at 0.1 uM incubated for 48 hrs by sulforhodamine B assay relative to control; conditions: read-out: Activity
HT-29 [3] = test: Cytotoxicity against human HT-29 cells assessed as cell growth at 1 uM incubated for 48 hrs by sulforhodamine B assay relative to control; conditions: HT-29, 48 h, read-out: Activity
SF-539 = test: Cytotoxicity against human SF539 cells assessed as cell growth at 0.01 uM incubated for 48 hrs by sulforhodamine B assay relative to control; conditions: SF-539, 48 h, read-out: Activity
A549 = test: Cytotoxicity against human A549/ATCC cells assessed as cell growth at 10 uM incubated for 48 hrs by sulforhodamine B assay relative to control; conditions: A549, 48 h, read-out: Activity
SR = test: Cytotoxicity against human SR cells incubated for 48 hrs by sulforhodamine B assay
NCI/ADR-RES [4] = test: Cytotoxicity against human NCI/ADR-RES cells assessed as cell growth at 1 uM incubated for 48 hrs by sulforhodamine B assay relative to control; conditions: read-out: Activity
HT-29 [5] = test: Cytotoxicity against human HT-29 cells incubated for 48 hrs by sulforhodamine B assay; conditions: HT-29, 48 h
SK-MEL-5 = test: Cytotoxicity against human SK-MEL-5 cells assessed as cell growth at 0.1 uM incubated for 48 hrs by sulforhodamine B assay relative to control; conditions: SK-MEL-5, 48 h, read-out: Activity
LOX IMVI = test: Cytotoxicity against human LOXIMVI cells assessed as cell growth at 0.01 uM incubated for 48 hrs by sulforhodamine B assay relative to control; conditions: read-out: Activity
HCC 2998 [6] = test: Cytotoxicity against human HCC2998 cells assessed as cell growth at 10 uM incubated for 48 hrs by sulforhodamine B assay relative to control; conditions: HCC 2998, 48 h, read-out: Activity
SK-MEL-2 = test: Cytotoxicity against human SK-MEL-2 cells assessed as cell growth at 0.1 uM incubated for 48 hrs by sulforhodamine B assay relative to control; conditions: SK-MEL-2, 48 h, read-out: Activity
M14 = test: Cytotoxicity against human M14 cells assessed as cell growth at 1 uM incubated for 48 hrs by sulforhodamine B assay relative to control; conditions: M14, 48 h, read-out: Activity
Hs-578T [7] = test: Cytotoxicity against human Hs 578T cells assessed as cell growth at 1 uM incubated for 48 hrs by sulforhodamine B assay relative to control; conditions: read-out: Activity
NCI/ADR-RES [8] = test: Cytotoxicity against human NCI/ADR-RES cells incubated for 48 hrs by sulforhodamine B assay
HCT-116 = test: Cytotoxicity against human HCT116 cells incubated for 48 hrs by sulforhodamine B assay; conditions: HCT-116, 48 h
SNB-19 = test: Cytotoxicity against human SNB19 cells incubated for 48 hrs by sulforhodamine B assay; conditions: SNB-19, 48 h
Paracentrotus lividus = test: Antimitotic activity against Paracentrotus lividus embryo assessed as embryo spinning after 15 mins to 20 hrs by light microscopy
Procedure, shortened: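 Free-swimming blastulae from the same culture were used just after hatching (8–10 h post-fertilization). They were kept in filtered seawater at room temperature and exposed to 2-fold decreasing concentrations. Spinning at the well bottom instead of forward swimming was monitored from 15 min to 20 h under light microscopy. The effective threshold concentration was recorded from duplicates.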

ACHN [9] = test: Cytotoxicity against human ACHN cells assessed as cell growth at 10 uM incubated for 48 hrs by sulforhodamine B assay relative to control; conditions: read-out: Activity
CAKI-1 = test: Cytotoxicity against human Caki1 cells incubated for 48 hrs by sulforhodamine B assay; conditions: CAKI-1, 48 h
T47D = test: Cytotoxicity against human T47D cells assessed as cell growth at 0.1 uM incubated for 48 hrs by sulforhodamine B assay relative to control; conditions: read-out: Activity
HCC 2998 [10] = test: Cytotoxicity against human HCC2998 cells assessed as cell growth at 1 uM incubated for 48 hrs by sulforhodamine B assay relative to control; conditions: HCC 2998, 48 h, read-out: Activity
OVCAR-3 [11] = test: Cytotoxicity against human OVCAR3 cells assessed as cell growth at 10 uM incubated for 48 hrs by sulforhodamine B assay relative to control; conditions: OVCAR-3, 48 h, read-out: Activity
PC-3 = test: Cytotoxicity against human PC3 cells assessed as cell growth at 1 uM incubated for 48 hrs by sulforhodamine B assay relative to control; conditions: PC-3, 48 h, read-out: Activity
MDA-MB-231 = test: Cytotoxicity against human MDA-MB-231 cells incubated for 48 hrs by sulforhodamine B assay; conditions: MDA-MB-231, 48 h
Hs-578T [12] = test: Cytotoxicity against human Hs 578T cells assessed as cell growth at 0.1 uM incubated for 48 hrs by sulforhodamine B assay relative to control; conditions: read-out: Activity
A498 = test: Cytotoxicity against human A498 cells assessed as cell growth at 0.1 uM incubated for 48 hrs by sulforhodamine B assay relative to control; conditions: A498, 48 h, read-out: Activity
OVCAR-3 [13] = test: Cytotoxicity against human OVCAR3 cells assessed as cell growth at 0.01 uM incubated for 48 hrs by sulforhodamine B assay relative to control; conditions: OVCAR-3, 48 h, read-out: Activity
[14] = read-out: LC50 (the source's name)
[15] = read-out: pLC50 (the source's name) (converted)

COc1ccc(-c2nocc2-c2cc(OC)c(OC)c(OC)c2)cc1
growth at 0.1 µM (NCI/ADR-RES [1]): 34% | growth at 1 µM (HCT-15): 23% | growth at 10 µM (SK-MEL-28): 46% | growth at 0.1 µM (ACHN [2]): 62% | growth at 1 µM (HT-29 [3]): 2% | growth at 0.01 µM (SF-539): 86% | growth at 10 µM (A549): 29% | GI50 (SR; read-out: GI50): 0.0717 µM | CC50 (SR; [14]): > 100 µM | TGI (SR; read-out: TGI): 58.3 µM | GI50 (SR; read-out: pGI50 (converted)): 0.0724 µM | CC50 (SR; [15]): > 100 µM | TGI (SR; read-out: pTGI (converted)): 58.9 µM | growth at 1 µM (NCI/ADR-RES [4]): 9% | GI50 (HT-29 [5]; read-out: GI50): 0.0365 µM | LC50 (HT-29 [5]; read-out: LC50): > 100 µM | TGI (HT-29 [5]; read-out: TGI): 12 µM | GI50 (HT-29 [5]; read-out: pGI50 (converted)): 0.0363 µM | LC50 (HT-29 [5]; read-out: pLC50 (converted)): > 100 µM | TGI (HT-29 [5]; read-out: pTGI (converted)): 12 µM | growth at 0.1 µM (SK-MEL-5): 41% | growth at 0.01 µM (LOX IMVI): 94% | growth at 10 µM (HCC 2998 [6]): 25% | growth at 0.1 µM (SK-MEL-2): 39% | growth at 1 µM (M14): 12% | growth at 1 µM (Hs-578T [7]): 31% | GI50 (NCI/ADR-RES [8]; read-out: GI50): 0.0538 µM | LC50 (NCI/ADR-RES [8]; read-out: LC50): > 100 µM | TGI (NCI/ADR-RES [8]; read-out: TGI): 37.2 µM | GI50 (NCI/ADR-RES [8]; read-out: pGI50 (converted)): 0.0537 µM | LC50 (NCI/ADR-RES [8]; read-out: pLC50 (converted)): > 100 µM | TGI (NCI/ADR-RES [8]; read-out: pTGI (converted)): 37.2 µM | GI50 (HCT-116; read-out: GI50): 0.039 µM | LC50 (concentration killing 50% of cells) (HCT-116; read-out: LC50): > 100 µM | TGI (HCT-116; read-out: TGI): 14.7 µM | GI50 (HCT-116; read-out: pGI50 (converted)): 0.0389 µM | LC50 (concentration killing 50% of cells) (HCT-116; read-out: pLC50 (converted)): > 100 µM | TGI (HCT-116; read-out: pTGI (converted)): 14.8 µM | GI50 (SNB-19; read-out: GI50): 0.373 µM | CC50 (SNB-19; [14]): > 100 µM | TGI (SNB-19; read-out: TGI): > 100 µM | GI50 (SNB-19; read-out: pGI50 (converted)): 0.372 µM | CC50 (SNB-19; [15]): > 100 µM | TGI (SNB-19; read-out: pTGI): > 100 µM | EC (Paracentrotus lividus): 1 µM | growth at 10 µM (ACHN [9]): 29% | GI50 (CAKI-1; read-out: GI50): 0.642 µM | LC50 (CAKI-1; read-out: LC50): > 100 µM | TGI (CAKI-1; read-out: TGI): > 100 µM | GI50 (CAKI-1; read-out: pGI50 (converted)): 0.646 µM | LC50 (CAKI-1; read-out: pLC50 (converted)): > 100 µM | TGI (CAKI-1; read-out: pTGI): > 100 µM | growth at 0.1 µM (T47D): 43% | growth at 1 µM (HCC 2998 [10]): 40% | growth at 10 µM (OVCAR-3 [11]): -9% | growth at 1 µM (PC-3): 18% | GI50 (MDA-MB-231; read-out: GI50): 0.45 µM | CC50 (MDA-MB-231; [14]): > 100 µM | TGI (MDA-MB-231; read-out: TGI): 34.2 µM | GI50 (MDA-MB-231; read-out: pGI50 (converted)): 0.447 µM | CC50 (MDA-MB-231; [15]): > 100 µM | TGI (MDA-MB-231; read-out: pTGI (converted)): 33.9 µM | growth at 0.1 µM (Hs-578T [12]): 77% | growth at 0.1 µM (A498): 29% | growth at 0.01 µM (OVCAR-3 [13]): 100%
